# Measured values as given in ChEMBL document CHEMBL3864175, “Sulfonamides as Selective NaV1.7 Inhibitors: Optimizing Potency and Pharmacokinetics to Enable in Vivo Target Engagement” (ACS Med Chem Lett, 2016).
# Key:
# [1] = Clearance in dog at 0.5 mg/kg, iv by LC-MS/MS analysis; format: ADME, organism-based, Canis lupus familiaris; conditions: in vivo
# [2] = Tmax in dog at 1.7 mg/kg, po by LC-MS/MS analysis; format: ADME, organism-based, Canis lupus familiaris; conditions: in vivo
# Method in brief: (§1)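 Dogs given a 1.7 mg/kg oral dose as a solution in 30% HPBCD/70% water/KOH at pH = 10; plasma parameters derived from this oral dosing, with the iv dose at 0.5 mg/kg in the same vehicle.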
# [3] = Half life in dog at 0.5 mg/kg, iv by LC-MS/MS analysis; format: ADME, organism-based, Canis lupus familiaris; conditions: in vivo
# Method in brief: (§2)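 Dogs dosed intravenously at 0.5 mg/kg in 30% HPBCD/70% water, brought to pH 10 with KOH.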
# [4] = target: T1, Sodium channel protein type 9 subunit alpha (Homo sapiens, UniProt Q15858); test: Inhibition of human Nav1.7 in closed state expressed in HEK293 cells assessed as inhibition of sodium current at holding potential of -140 mV measured for 3 to 5 mins by whole cell voltage clamp method; format: cell-based
# T1 sequence (Q15858 whole entry): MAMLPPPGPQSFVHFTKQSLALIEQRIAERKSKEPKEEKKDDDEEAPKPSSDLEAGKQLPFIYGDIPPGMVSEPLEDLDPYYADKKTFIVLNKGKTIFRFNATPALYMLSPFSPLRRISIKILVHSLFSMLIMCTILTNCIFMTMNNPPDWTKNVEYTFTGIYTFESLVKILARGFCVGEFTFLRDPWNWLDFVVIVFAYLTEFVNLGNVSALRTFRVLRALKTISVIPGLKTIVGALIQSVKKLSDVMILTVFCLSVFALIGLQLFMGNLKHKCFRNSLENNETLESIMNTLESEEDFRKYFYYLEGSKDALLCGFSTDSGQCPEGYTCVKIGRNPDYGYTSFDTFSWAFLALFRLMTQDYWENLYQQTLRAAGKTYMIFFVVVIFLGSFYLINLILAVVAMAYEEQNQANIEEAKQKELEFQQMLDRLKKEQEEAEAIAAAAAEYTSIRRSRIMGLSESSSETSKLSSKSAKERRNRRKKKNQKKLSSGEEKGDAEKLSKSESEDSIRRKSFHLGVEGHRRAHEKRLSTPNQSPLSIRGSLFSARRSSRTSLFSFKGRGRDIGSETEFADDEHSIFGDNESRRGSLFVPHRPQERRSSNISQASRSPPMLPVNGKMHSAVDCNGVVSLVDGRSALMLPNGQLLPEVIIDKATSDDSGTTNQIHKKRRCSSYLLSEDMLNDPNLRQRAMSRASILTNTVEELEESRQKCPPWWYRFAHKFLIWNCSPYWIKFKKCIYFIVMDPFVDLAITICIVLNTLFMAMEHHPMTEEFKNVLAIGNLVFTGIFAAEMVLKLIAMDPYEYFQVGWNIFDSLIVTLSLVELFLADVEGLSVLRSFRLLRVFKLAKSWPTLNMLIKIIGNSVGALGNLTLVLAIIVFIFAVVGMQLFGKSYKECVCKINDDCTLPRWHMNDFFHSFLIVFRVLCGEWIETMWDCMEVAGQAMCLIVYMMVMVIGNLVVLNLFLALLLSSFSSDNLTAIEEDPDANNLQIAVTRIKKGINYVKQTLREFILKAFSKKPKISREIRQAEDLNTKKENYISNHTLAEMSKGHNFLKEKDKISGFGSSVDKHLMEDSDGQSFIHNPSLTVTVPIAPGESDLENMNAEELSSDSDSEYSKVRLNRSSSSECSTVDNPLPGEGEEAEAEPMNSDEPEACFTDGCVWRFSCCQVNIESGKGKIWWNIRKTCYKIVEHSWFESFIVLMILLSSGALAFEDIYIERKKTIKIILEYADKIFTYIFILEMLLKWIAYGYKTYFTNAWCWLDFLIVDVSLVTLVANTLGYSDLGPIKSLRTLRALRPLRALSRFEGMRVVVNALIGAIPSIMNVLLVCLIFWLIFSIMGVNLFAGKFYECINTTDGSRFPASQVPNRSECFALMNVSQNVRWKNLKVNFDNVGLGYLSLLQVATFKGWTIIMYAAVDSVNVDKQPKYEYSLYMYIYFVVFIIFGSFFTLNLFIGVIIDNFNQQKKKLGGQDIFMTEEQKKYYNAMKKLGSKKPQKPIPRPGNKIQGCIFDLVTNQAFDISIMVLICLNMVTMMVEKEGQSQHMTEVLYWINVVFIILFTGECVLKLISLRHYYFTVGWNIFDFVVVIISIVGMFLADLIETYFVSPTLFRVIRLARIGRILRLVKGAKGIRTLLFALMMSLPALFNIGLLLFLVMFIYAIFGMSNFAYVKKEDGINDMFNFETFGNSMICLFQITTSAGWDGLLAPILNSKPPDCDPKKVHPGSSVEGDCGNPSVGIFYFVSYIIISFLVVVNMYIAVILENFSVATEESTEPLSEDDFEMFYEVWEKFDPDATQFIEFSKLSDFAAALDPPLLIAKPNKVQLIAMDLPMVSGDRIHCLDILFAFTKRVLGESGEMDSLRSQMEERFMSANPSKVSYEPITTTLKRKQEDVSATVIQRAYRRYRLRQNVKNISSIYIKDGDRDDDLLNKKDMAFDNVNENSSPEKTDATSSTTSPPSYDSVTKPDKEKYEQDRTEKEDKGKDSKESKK
# Method in brief: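 Closed-state (fully non-inactivated) protocol: inhibition was measured with cells held at −140 mV, for comparison with protocols using inactivating depolarizations.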
# [5] = target: T1, Sodium channel protein type 9 subunit alpha; test: Inhibition of human Nav1.7 expressed in HEK293 cells assessed as inhibition of sodium current at holding potential of -125 mV measured for 3 to 5 mins by whole cell voltage clamp method; format: cell-based
# [6] = Inhibition of 20% inactivated cynomolgus monkey Nav1.7 expressed in HEK293T cells assessed as inhibition of sodium current measured for 3 to 5 mins by whole cell voltage clamp method; format: cell-based; conditions: Macaca fascicularis, HEK-293T
# Method in brief: (§3)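 Electrophysiological block was measured with cells depolarized to a voltage that gave 20% channel inactivation, as opposed to a fully non-inactivated (closed) holding condition.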
# [7] = Cmax in dog at 1.7 mg/kg, po by LC-MS/MS analysis; format: ADME, organism-based, Canis lupus familiaris; design: dose 1.7 mg/kg, route oral; conditions: in vivo; method in brief: as §1
# [8] = Selectivity index, ratio of IC50 for human Nav1.5 expressed in HEK293 cells to IC50 for human Nav 1.7 expressed in HEK293 cells
# [9] = Unbound plasma concentration in histamine induced C57BL/6 mouse model of scratching at 20 mg/kg, po pretreated for 120 mins followed by histamine-challenge measured after 30 mins; format: ADME, organism-based; conditions: in vivo, 0.5 h
# Method in brief: (§4)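 Male C57BL/6 mice dosed orally 120 min before intradermal histamine. Scratching bouts counted over 30 min and compared with vehicle by one-way ANOVA with Dunnett's test. Total and unbound plasma levels taken 30 min after histamine.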
# [10] = Total plasma concentration in histamine induced C57BL/6 mouse model of scratching at 5 mg/kg, po pretreated for 120 mins followed by histamine-challenge measured after 30 mins; format: ADME, organism-based; method in brief: as §4
# [11] = target: T2, Sodium channel protein type 9 subunit alpha (Mus musculus, UniProt Q62205); test: Inhibition of 20% inactivated Nav1.7 in C57BL/6 mouse DRG neurons assessed as inhibition of sodium currents in presence of TTX by whole cell patch clamp assay
# T2 sequence (Q62205 whole entry): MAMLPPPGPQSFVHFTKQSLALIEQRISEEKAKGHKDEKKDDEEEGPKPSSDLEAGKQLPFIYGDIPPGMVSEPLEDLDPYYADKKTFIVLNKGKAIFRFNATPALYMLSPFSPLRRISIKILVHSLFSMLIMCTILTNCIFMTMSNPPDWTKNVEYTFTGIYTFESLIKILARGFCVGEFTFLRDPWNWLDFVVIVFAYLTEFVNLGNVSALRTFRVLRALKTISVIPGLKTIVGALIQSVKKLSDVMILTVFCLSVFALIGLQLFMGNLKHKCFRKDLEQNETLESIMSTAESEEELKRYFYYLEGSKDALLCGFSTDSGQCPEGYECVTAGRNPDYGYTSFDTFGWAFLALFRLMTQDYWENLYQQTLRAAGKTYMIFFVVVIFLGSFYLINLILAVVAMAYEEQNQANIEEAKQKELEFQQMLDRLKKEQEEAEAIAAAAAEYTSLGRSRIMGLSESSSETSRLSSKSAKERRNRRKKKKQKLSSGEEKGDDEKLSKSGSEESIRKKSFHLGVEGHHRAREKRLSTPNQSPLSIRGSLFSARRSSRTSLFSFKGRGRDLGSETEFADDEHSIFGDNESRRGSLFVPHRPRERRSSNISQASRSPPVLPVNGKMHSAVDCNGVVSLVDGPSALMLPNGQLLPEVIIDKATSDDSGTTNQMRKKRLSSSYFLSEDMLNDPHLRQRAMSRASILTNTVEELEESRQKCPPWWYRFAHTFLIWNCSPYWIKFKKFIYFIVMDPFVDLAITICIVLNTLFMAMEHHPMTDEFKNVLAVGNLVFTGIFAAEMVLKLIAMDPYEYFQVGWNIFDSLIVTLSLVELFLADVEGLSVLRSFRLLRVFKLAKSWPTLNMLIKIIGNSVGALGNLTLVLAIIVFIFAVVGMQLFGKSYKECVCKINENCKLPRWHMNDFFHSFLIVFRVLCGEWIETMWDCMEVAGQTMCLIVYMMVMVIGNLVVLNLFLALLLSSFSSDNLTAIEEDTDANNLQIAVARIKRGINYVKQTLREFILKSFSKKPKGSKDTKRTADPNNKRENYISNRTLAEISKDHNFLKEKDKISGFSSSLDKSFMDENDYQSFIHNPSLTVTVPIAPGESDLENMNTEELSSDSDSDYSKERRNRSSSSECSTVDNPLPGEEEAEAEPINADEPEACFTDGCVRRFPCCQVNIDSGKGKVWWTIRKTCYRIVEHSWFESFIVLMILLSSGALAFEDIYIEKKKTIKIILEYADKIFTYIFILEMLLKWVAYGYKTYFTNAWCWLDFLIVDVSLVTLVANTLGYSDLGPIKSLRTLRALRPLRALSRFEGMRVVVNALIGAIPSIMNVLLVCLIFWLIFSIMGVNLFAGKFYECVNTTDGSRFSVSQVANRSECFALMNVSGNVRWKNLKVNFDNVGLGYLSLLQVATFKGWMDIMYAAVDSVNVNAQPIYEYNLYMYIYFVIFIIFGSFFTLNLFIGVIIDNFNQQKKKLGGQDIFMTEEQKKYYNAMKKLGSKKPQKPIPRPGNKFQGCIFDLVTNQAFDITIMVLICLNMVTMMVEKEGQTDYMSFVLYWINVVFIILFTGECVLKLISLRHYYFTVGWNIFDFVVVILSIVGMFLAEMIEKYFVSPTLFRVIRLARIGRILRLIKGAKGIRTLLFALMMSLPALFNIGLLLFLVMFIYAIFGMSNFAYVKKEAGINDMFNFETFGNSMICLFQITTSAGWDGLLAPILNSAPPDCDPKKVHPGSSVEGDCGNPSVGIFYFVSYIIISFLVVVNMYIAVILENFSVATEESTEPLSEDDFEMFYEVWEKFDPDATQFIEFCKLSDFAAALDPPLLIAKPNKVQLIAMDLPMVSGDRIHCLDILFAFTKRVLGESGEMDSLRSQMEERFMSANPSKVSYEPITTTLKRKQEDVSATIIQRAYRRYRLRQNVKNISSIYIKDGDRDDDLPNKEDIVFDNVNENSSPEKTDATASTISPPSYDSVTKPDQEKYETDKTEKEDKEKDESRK
# Method in brief: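 Electrophysiology of TTX-sensitive sodium channels recorded from the cell bodies of sensory neurons freshly dissociated from mouse dorsal root ganglia.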
# [12] = target: Voltage-gated inwardly rectifying potassium channel KCNH2 (Homo sapiens, UniProt Q12809); test: Displacement of [3H]dofetilide from human ERG expressed in HEK293 cell membranes measured after 90 mins by TopCount scintillation counting method
# Chain of Voltage-gated inwardly rectifying potassium channel KCNH2 (Q12809 whole entry): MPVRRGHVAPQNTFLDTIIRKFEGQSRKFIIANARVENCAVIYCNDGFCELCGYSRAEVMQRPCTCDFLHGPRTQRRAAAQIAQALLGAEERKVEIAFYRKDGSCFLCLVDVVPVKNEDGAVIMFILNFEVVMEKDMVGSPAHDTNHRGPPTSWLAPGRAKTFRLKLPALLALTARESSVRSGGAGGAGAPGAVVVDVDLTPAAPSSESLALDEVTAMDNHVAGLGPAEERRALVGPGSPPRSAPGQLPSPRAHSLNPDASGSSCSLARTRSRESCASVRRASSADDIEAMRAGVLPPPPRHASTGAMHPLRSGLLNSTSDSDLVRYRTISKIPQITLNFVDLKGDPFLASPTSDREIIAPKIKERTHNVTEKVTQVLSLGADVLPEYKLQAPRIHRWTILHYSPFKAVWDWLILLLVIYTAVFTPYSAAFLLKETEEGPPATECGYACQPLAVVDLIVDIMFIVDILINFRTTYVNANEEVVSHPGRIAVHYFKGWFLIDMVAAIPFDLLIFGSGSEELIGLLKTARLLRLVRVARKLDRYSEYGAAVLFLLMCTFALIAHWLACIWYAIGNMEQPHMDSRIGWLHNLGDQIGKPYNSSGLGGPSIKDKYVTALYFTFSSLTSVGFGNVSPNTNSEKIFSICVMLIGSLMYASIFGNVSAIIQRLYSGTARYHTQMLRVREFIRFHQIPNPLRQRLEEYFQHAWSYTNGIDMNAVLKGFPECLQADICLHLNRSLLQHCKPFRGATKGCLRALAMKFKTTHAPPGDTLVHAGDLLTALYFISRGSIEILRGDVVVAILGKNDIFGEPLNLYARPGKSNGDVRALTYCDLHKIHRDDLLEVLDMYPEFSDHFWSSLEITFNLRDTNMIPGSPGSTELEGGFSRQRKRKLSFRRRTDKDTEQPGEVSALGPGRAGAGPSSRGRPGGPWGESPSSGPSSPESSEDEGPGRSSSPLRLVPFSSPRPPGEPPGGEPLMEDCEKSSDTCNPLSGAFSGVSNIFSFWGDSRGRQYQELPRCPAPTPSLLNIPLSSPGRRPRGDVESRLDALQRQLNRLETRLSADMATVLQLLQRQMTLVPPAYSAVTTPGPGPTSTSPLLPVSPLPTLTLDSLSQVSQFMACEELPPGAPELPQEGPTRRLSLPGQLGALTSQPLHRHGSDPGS
# [13] = Apparent permeability in MDCK cells; format: ADME, cell-based, Canis lupus familiaris; conditions: dog
# Method in brief: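 Apparent permeability measured in parental MDCK cells.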
# [14] = target: Sodium channel protein type 4 subunit alpha (Homo sapiens, UniProt P35499); test: Inhibition of 20% inactivated human Nav1.4 expressed in HEK293 cells assessed as inhibition of peak inward current by whole cell patch clamp method; format: cell-based
# [15] = Unbound clearance in dog at 0.5 mg/kg, iv by LC-MS/MS analysis; format: ADME, organism-based, Canis lupus familiaris; conditions: in vivo; method in brief: as §2
# [16] = Fraction unbound in rat plasma at 5 uM measured after 45 mins by LC-MS/MS analysis; format: ADME, cell-free
# Mus musculus = test: Toxicity in C57BL/6 mouse assessed as reduction in locomotor activity at 5 to 60 mg/kg, po measured after 4 hrs by open field movement assay; format: organism-based; conditions: in vivo
# [17] = target: Sodium channel protein type 5 subunit alpha (Homo sapiens, UniProt Q14524); test: Inhibition of human Nav1.5 expressed in HEK293 cells assessed as inhibition of sodium current at holding potential of -125 mV measured for 3 to 5 mins by whole cell voltage clamp method; format: cell-based
# [18] = Total plasma concentration in histamine induced C57BL/6 mouse model of scratching at 60 mg/kg, po pretreated for 120 mins followed by histamine-challenge measured after 30 mins; format: ADME, organism-based; method in brief: as §4
# [19] = target: T2, Sodium channel protein type 9 subunit alpha; test: Inhibition of 20% inactivated mouse Nav1.7 expressed in HEK293 cells assessed as inhibition of sodium current measured for 3 to 5 mins by whole cell voltage clamp method; format: cell-based
# Method in brief: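 Mouse NaV1.7 was stably transfected into HEK293 cells. Block was measured with cells depolarized to a voltage that gave 20% channel inactivation.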
# [20] = target: Sodium channel protein type 8 subunit alpha (Homo sapiens, UniProt Q9UQD0); test: Inhibition of 20% inactivated human Nav1.6 expressed in HEK293 cells assessed as inhibition of peak inward current by whole cell patch clamp method; format: cell-based
# [21] = target: Sodium channel protein type 3 subunit alpha (Homo sapiens, UniProt Q9NY46); test: Inhibition of 20% inactivated human Nav1.3 expressed in CHO cells assessed as inhibition of peak inward current by whole cell patch clamp method; format: cell-based
# [22] = target: Sodium channel protein type 10 subunit alpha (Homo sapiens, UniProt Q9Y5Y9); test: Inhibition of 20% inactivated human Nav1.8 expressed in CHO cells assessed as inhibition of TTX-resistant current by whole cell patch clamp method; format: cell-based
# [23] = Ratio of drug level in brain to plasma in C57BL/6 mouse; format: ADME; conditions: read-out: BPR
# [24] = Dissociation constant, pKa of the compound at pH 1.7 to 11.2 by capillary electrophoresis method; format: physicochemical
# Method in brief: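 pKa values calculated from capillary electrophoresis data collected over pH 1.7 to 11.2.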
# [25] = Clearance in rat at 0.5 mg/kg, iv by LC-MS/MS analysis; format: ADME, organism-based; conditions: in vivo
# Method in brief: (§5)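 Male rats, n = 2 per group, dosed intravenously at 0.5 mg/kg as a solution in 100% DMSO. Unbound clearance is derived from total clearance.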
# [26] = target: Sodium channel protein type 9 subunit alpha (Rattus norvegicus, UniProt O08562); test: Inhibition of 20% inactivated rat Nav1.7 expressed in HEK293T cells assessed as inhibition of sodium current measured for 3 to 5 mins by whole cell voltage clamp method; format: cell-based, HEK-293T
# [27] = Inhibition of 20% inactivated dog Nav1.7 expressed in HEK293T cells assessed as inhibition of sodium current measured for 3 to 5 mins by whole cell voltage clamp method; format: cell-based; conditions: HEK-293T; method in brief: as §3
# [28] = Volume of distribution at steady state in rat at 0.5 mg/kg, iv by LC-MS/MS analysis; format: ADME, organism-based; conditions: in vivo, read-out: Vdss; method in brief: as §5
# [29] = Volume of distribution at steady state in dog at 0.5 mg/kg, iv by LC-MS/MS analysis; format: ADME, organism-based, Canis lupus familiaris; conditions: in vivo; method in brief: as §2
# [30] = target: Sodium channel protein type 1 subunit alpha (Homo sapiens, UniProt P35498); test: Inhibition of 20% inactivated human Nav1.1 expressed in HEK293 cells assessed as inhibition of peak inward current by whole cell patch clamp method; format: cell-based
structure (smiles),measurement,setting,value
COc1cc(C(F)(F)F)ccc1-c1ncnc2cc(S(=O)(=O)Nc3nccs3)ccc12,clearance,[1],0.217 mL/min/kg
same,Tmax,[2],2.3 h
same,half-life,[3],18 h
same,IC50,[4],7.2 µM
same,IC50,[5],0.16 µM
same,IC50,[6],0.16 µM
same,Cmax,[7],8 µM
same,Ratio IC50,[8],>100
same,Cp(f),[9],0.76 µM
same,concentration at 0.5 h,[10],3.1 µM
same,IC50,[11],0.13 µM
same,Ki,[12],> 30 µM
same,Papp,[13],31 ×10⁻⁶ cm/s
same,IC50,[14],17 µM
same,CL free,[15],17 mL/min/kg
same,"fraction unbound at 0.75 h, 5 µM",[16],0.016
same,Activity,Mus musculus,Non-Toxic
same,IC50,[17],> 30 µM
same,concentration at 0.5 h,[18],150 µM
same,IC50,[19],0.18 µM
same,IC50,[20],3.7 µM
same,IC50,[21],21 µM
same,IC50,[22],> 30 µM
same,Kp,[23],0.008
same,pKa,[24],6.5
same,clearance,[25],9 mL/min/kg
same,IC50,[26],3.5 µM
same,IC50,[27],0.18 µM
same,Vd,[28],1.5 L
same,Vd,[29],0.31 L/kg
same,IC50,[30],7.3 µM
